Results: PMC12107431 (Nucleic Acids Research, 2025)
Changes are numbered by the printed parent chain. In names and notes the source's numbering stands. Several values for one entry are separate records, joined by “and”; a condition that tells them apart may be missing. Equal values may be shown once. No end group written: not given here.

T1: ETO2-NHR4 (Homo sapiens, UniProt O75081)
T1 sequence (O75081 551-597): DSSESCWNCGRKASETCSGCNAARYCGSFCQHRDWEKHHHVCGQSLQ

B1: (M)PPPLx4 (GATAD2A residues 177-284, four polyproline-leucine motifs) (peptide, UniProt Q86YP4 177-284, looked up)
chain: QKPTGSVGSTVTTPPPLVRGTQNIPAGKPSLQTSSARMPGSVIPPPLVRGGQQASSKLGPQASSQVVMPPLVRGAQQIHSIRQHSSTGPPPLLLAPRASVPSVQIQGQ
B2: (M)PPPLx4: bacterially expressed GATAD2A residues 177–284 with four (M)PPPL motifs and C-terminal Twin-Strep-tag (protein)
chain: B1 chain
modifications: left off: thioredoxin, N-terminal, cleaved | His6, N-terminal, cleaved | Twin-Strep-tag, C-terminal, state not stated
B3: ETO2-NHR3-4 (NHR3 and NHR4 domains of human ETO2, residues 480-597) (domain or fragment, UniProt O75081 480-597, looked up)
chain: GYVPEDIWRKAEEAVNEVKRQAMSELQKAVSDAERKAHELITTERAKMERALAEAKRQASEDALTVINQQEDSSESCWNCGRKASETCSGCNAARYCGSFCQHRDWEKHHHVCGQSLQ
B4: ETO2-NHR3-4 (V497I/A501L) (domain or fragment, human, UniProt O75081 480-597, looked up)
chain: B3 chain with V18I, A22L
B5: PPPLx2A (GATAD2A residues 177-235, first two motifs) (peptide, UniProt Q86YP4 177-235, looked up)
chain: QKPTGSVGSTVTTPPPLVRGTQNIPAGKPSLQTSSARMPGSVIPPPLVRGGQQASSKLG

Key:
[1] = biological target: T1, ETO2-NHR4; experiment: 15N-HSQC chemical shift perturbation titration; assay type: binding
[2] = test system: ETO2-NHR3-4; experiment: ITC with ETO2-NHR3-4 in the presence of PKA; assay type: binding, human; details: ITC KD with vs without PKA (RIIα)
Summary of the method: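 ETO2-NHR3-4 (50 μM) is premixed at a 2:1 molar ratio with PKA (RII)α residues 1–45 (100 μM), both bacterially expressed and purified by Ni affinity, TEV cleavage and size exclusion. N-CoRx2A or PPPLx2A peptide (250 μM) is titrated in: 20 × 2 μL injections 180 s apart at 25 °C, in 25 mM Bis-Tris pH 7.2, 100 mM NaCl, 1 mM DTT, 50 μM ZnSO4. KD is fitted by software and reported as mean ± SD of two runs.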

[3] = biological target: NHR3 domain of ETO; details: PKA (RIIα) binding to NHR3 domain of ETO; cited from earlier work
[4] = biological target: B3; experiment: ITC
[5] = biological target: T1, ETO2-NHR4; experiment: Isothermal titration calorimetry; assay type: binding; details: all four motifs vs single motifs
[6] = test system: ETO2-NHR3-4; experiment: Isothermal titration calorimetry; assay type: binding, human; details: ITC KD ratio
[7] = biological target: B1; experiment: ITC
[8] = biological target: the molecule itself; experiment: SEC-MALS
[9] = biological target: B3; experiment: ITC; remark: listed apart in the source

KYGASSQVVMPPLVRGAQQ-NH2 [MPPL-3]
Kd [1]: 249 ± 3 µM

PPPLx2A: bacterially expressed GATAD2A residues 177–235, first two motifs (QKPTGSVGSTVTTPPPLVRGTQNIPAGKPSLQTSSARMPGSVIPPPLVRGGQQASSKLG; also: C-terminal Twin-Strep-tag, state not given here)
reduction of affinity for ETO2-NHR3-4 by PKA (RIIα) [2]: approximately 10 fold

PKA (RIIα): cAMP-dependent protein kinase type II-alpha regulatory subunit; residues 1–45 used here
Kd [3]: 0.128 µM

B1
Kd [4]: 3 µM

B2
increase of binding affinity compared to the individual binding sites [5]: up to 10 fold
increase of binding affinity with ETO2-NHR3-4 compared to the NHR4 domain alone [6]: 10 fold

DSSESCWNCGRKASETCSGCNAARYCGSFCQHRDWEKHHHVCGQSLQ (domain or fragment, UniProt O75081 551-597, looked up) [ETO2-NHR4 (NHR4 domain of human ETO2, residues 551-597)]
Kd [7]: 30 µM

B3
stoichiometry N [8]: 2 and 4

B4
stoichiometry N [8]: 4

B5
Kd [4]: 6 µM
KD in the presence of PKA (RIIα) [9]: 50 µM
